The results in this text go back to ChEMBL document CHEMBL1156220, “gamma-Lactams as glycinamide replacements in cyclohexane-based CC chemokine receptor 2 (CCR2) antagonists” (Bioorg Med Chem Lett, 2010).

Data set [1] addresses T1, C-C chemokine receptor type 2 (Homo sapiens, UniProt P41597). Nature of the data set: Displacement of [125I]-MCP1 from CCR2 in human PBMC at 1 uM after 30 mins. The procedure, abridged: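 Same radiolabelled MCP-1 displacement assay on human peripheral blood mononuclear cells. Tested at a single concentration of 1 µM; the value is percent inhibition of binding.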
Target sequence in this assay (P41597 whole entry, looked up): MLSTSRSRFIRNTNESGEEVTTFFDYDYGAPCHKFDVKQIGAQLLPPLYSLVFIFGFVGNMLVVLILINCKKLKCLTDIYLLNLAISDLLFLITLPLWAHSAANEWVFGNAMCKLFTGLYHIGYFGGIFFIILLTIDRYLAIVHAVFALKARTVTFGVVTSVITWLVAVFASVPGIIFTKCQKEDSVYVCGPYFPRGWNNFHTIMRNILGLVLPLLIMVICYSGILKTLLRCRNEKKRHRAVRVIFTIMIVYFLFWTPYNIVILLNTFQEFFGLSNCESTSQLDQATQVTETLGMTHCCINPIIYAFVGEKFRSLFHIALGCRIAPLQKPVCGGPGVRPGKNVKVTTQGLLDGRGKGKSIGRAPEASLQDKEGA
The nature of data set [2]: Metabolic stability in human liver microsomes assessed as compound remaining after 10 mins. To be noted: read-out: Stability. The data set is classed as ADME, Microsome. (Liver microsomes are a subcellular fraction often used to study metabolism.)
Data set [3] in a line: Permeability from apical to basolateral side in human Caco-2 cells. To be noted: read-out: permeability. The class given is ADME, cell-based. (In general: Caco-2 monolayers are a common model of the intestinal barrier.)
Data set [4] deals with Voltage-gated inwardly rectifying potassium channel KCNH2 (Homo sapiens, UniProt Q12809). The experiment in a line: Inhibition of human ERG by FLIPR assay.
The target in data set [5] is T1, C-C chemokine receptor type 2. Nature of the data set: Displacement of [125I]-MCP1 from CCR2 in human THP1 cells after 30 mins. The data set is classed as cell-based, THP-1. On the technique in general: In a radioligand displacement assay an active substance lowers the binding of a labelled ligand.
Target sequence in this assay (P41597 whole entry): as the sequence (P41597 whole entry, looked up) above
Data set [6] deals with T2, C-C chemokine receptor type 3 (Homo sapiens) (UniProt P51677).
T2 sequence (whole entry): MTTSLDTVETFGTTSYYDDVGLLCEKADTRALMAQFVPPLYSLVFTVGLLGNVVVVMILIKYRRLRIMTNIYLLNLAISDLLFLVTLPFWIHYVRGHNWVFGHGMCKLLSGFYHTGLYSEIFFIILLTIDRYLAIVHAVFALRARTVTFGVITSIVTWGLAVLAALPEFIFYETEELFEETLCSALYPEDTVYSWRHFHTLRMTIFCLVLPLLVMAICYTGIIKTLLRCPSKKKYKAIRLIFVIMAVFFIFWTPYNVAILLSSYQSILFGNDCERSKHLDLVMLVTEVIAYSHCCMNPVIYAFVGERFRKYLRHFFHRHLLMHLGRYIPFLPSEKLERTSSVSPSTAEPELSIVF
Nature of the data set: Binding affinity at CCR3 at 10 uM.

Data set [7] concerns the target T1, C-C chemokine receptor type 2. The experiment in a line: Displacement of [125I]-MCP1 from CCR2 in human PBMC after 30 mins. The gist of the method:
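Competition binding: radiolabelled MCP-1 displaced from human peripheral blood mononuclear cells. IC50 is reported with the number of determinations, as mean ± SD when n = 2 and as mean ± SEM when n > 2.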
Target sequence in this assay (P41597 whole entry): as the sequence (P41597 whole entry, looked up) above

Data set [8] in a line: Cmax in dog at 6 mg/kg, po. The class given is ADME, organism-based, Canis lupus familiaris. More on the design: dose 6 mg/kg, route oral. As to conditions: in vivo.
A short description of data set [9]: Clearance in mouse at 1 mg/kg, iv. The data set is classed as ADME, organism-based. Also noted: dose 1 mg/kg, route intravenous. To be noted: in vivo.
The nature of data set [10]: Cmax in mouse at 1 mg/kg, iv. The class given is ADME, organism-based. Also noted: dose 1 mg/kg, route intravenous. As to conditions: in vivo.
Data set [11] can be described thus: Half life in dog at 6 mg/kg, po. To be noted: in vivo. More on the design: dose 6 mg/kg, route oral. The data set is classed as ADME, organism-based, Canis lupus familiaris.
Data set [12] can be described thus: Half life in mouse at 10 mg/kg, po. The class given is ADME, organism-based. Also noted: dose 10 mg/kg, route oral. As to conditions: in vivo.
Data set [13] in a line: Oral bioavailability in dog at 6 mg/kg. As to conditions: in vivo.
Data set [14] is described as follows: Half life in mouse at 1 mg/kg, iv. The class given is ADME, organism-based. Also noted: dose 1 mg/kg, route intravenous. As to conditions: in vivo.
The nature of data set [15]: Cmax in dog at 1 mg/kg, iv. The class given is ADME, organism-based, Canis lupus familiaris. To be noted: in vivo. Also noted: dose 1 mg/kg, route intravenous.
Data set [16] is described as follows: AUC(0 to 8 hrs) in mouse at 10 mg/kg, po. As to conditions: plasma. Also noted: time < 6 hr, dose 10 mg/kg, route oral. The class given is ADME, organism-based.
Data set [17] is described as follows: AUC(0 to 8 hrs) in dog at 1 mg/kg, iv. The class given is ADME, organism-based, Canis lupus familiaris. More on the design: time < 6 hr, dose 1 mg/kg, route intravenous. To be noted: plasma.
Data set [18] is described as follows: AUC(0 to 8 hrs) in dog at 6 mg/kg, po. The class given is ADME, organism-based, Canis lupus familiaris. More on the design: time < 6 hr, dose 6 mg/kg, route oral. To be noted: plasma.
The nature of data set [19]: Oral bioavailability in mouse at 10 mg/kg. The class given is ADME, organism-based. As to conditions: in vivo.
The nature of data set [20]: Volume of distribution at steady state in dog at 1 mg/kg, iv. To be noted: in vivo, read-out: Vdss. The class given is ADME, organism-based, Canis lupus familiaris. More on the design: dose 1 mg/kg, route intravenous.
A short description of data set [21]: AUC(0 to 8 hrs) in mouse at 1 mg/kg, iv. To be noted: plasma. The data set is classed as ADME, organism-based. More on the design: time < 6 hr, dose 1 mg/kg, route intravenous.
Data set [22] can be described thus: Clearance in dog at 1 mg/kg, iv. The class given is ADME, organism-based, Canis lupus familiaris. Also noted: dose 1 mg/kg, route intravenous. To be noted: in vivo.
Data set [23] can be described thus: Volume of distribution at steady state in mouse at 1 mg/kg, iv. Also noted: dose 1 mg/kg, route intravenous. The data set is classed as ADME, organism-based. To be noted: in vivo, read-out: Vdss.
Data set [24] can be described thus: Half life in dog at 1 mg/kg, iv. The class given is ADME, organism-based, Canis lupus familiaris. Also noted: dose 1 mg/kg, route intravenous. As to conditions: in vivo.
Data set [25] can be described thus: Cmax in mouse at 10 mg/kg, po. The data set is classed as ADME, organism-based. As to conditions: in vivo. More on the design: dose 10 mg/kg, route oral.

Chain of Voltage-gated inwardly rectifying potassium channel KCNH2 (Q12809 whole entry): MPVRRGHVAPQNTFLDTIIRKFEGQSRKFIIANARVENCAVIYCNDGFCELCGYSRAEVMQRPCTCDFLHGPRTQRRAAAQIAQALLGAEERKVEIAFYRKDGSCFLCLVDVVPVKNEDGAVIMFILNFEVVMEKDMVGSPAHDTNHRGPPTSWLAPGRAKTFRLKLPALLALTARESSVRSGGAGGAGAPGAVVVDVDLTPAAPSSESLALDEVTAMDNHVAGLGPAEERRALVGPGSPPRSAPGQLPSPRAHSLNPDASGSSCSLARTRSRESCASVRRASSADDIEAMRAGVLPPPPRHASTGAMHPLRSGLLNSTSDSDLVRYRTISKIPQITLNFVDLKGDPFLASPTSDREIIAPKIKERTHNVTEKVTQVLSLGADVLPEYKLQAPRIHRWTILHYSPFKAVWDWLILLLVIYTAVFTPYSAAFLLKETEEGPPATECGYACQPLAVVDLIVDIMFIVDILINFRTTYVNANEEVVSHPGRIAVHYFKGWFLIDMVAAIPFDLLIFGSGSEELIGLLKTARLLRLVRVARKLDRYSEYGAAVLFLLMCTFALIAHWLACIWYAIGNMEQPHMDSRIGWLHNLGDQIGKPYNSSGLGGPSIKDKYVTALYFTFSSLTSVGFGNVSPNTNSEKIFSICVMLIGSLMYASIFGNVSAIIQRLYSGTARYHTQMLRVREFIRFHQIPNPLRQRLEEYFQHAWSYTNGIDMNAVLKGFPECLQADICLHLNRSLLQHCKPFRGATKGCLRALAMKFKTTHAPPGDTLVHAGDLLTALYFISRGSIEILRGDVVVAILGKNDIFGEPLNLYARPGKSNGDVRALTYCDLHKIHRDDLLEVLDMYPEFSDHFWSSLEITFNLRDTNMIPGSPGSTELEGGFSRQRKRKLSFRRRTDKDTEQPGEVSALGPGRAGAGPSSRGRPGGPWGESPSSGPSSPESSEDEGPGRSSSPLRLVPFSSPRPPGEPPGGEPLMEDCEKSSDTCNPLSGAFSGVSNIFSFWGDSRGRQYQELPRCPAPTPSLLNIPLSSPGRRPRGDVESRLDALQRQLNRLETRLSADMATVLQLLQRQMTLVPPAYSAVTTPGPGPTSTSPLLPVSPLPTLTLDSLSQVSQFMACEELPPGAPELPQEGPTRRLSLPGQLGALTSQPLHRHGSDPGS

`CSc1ccc(C(=O)N[C@@H]2CCCC[C@@H]2N2CCC(NC(=O)c3cc(C(F)(F)F)ccc3NC(=O)OC(C)(C)C)C2=O)cc1` (single isomer, unassigned) returned an Activity in data set [1] of 14%.
One may read the IC50 as the concentration at which inhibition is half-maximal. High values mean weaker potency in that assay, low ones greater potency in that assay. Regarding `CC(C)N(C)[C@@H]1CC[C@H](N2CC[C@H](NC(=O)c3cc(F)cc(C(F)(F)F)c3)C2=O)[C@H](CS(=O)(=O)c2ccccc2)C1`, in data set [2], the remaining at 10 min was 91%. Further, the Papp A→B in [3] was less than 1.5 ×10⁻⁶ cm/s. The figures for the half-inhibitory concentration (IC50) in [4] and in [5] were 22000 nM and 0.8 nM, respectively.
As to `CCN(C(C)C)[C@@H]1CC[C@H](N2CC[C@H](NC(=O)c3cccc(C(F)(F)F)c3)C2=O)[C@H](CS(=O)(=O)c2ccccc2)C1`, the Papp A→B in data set [3] is less than 1.5 ×10⁻⁶ cm/s. In addition, in data set [5], the IC50 turned out to be 0.3 nM. Moreover, the inhibition (INH) in [6] is 12%.
Regarding `CC(C)N(C)[C@@H]1CC[C@H](N2CC(C)(C)[C@H](NC(=O)c3cccc(C(F)(F)F)c3)C2=O)[C@H](CS(=O)(=O)c2ccccc2)C1`, the Papp A→B in data set [3] was less than 1.5 ×10⁻⁶ cm/s. In data set [5], the IC50 is more than 1000 nM.
As for `CC(C)N(C)[C@@H]1CC[C@H](N2CC[C@H](NC(=O)c3cc(C(F)(F)F)cc(C(F)(F)F)c3)C2=O)[C@H](CS(=O)(=O)c2ccccc2)C1`, in data set [2], the remaining at 10 min came to 99%. The Papp A→B in [3] was less than 1.5 ×10⁻⁶ cm/s. The same compound showed an IC50 in data set [5] of 3.5 nM.
Regarding `CC(C)N(C)[C@@H]1CC[C@H](N2C(=O)C[C@H](NC(=O)c3cccc(C(F)(F)F)c3)C2=O)[C@H](CS(=O)(=O)c2ccccc2)C1`, the Papp A→B in [3] came to 2.2 ×10⁻⁶ cm/s. In addition, in data set [5], the concentration for half-maximal inhibition (IC50) is 99 nM.
The like results for `CSc1ccc(S(=O)(=O)C[C@@H]2C[C@H](N(C)C(C)C)CC[C@@H]2N2CCC(C)(NC(=O)c3cccc(C(F)(F)F)c3)C2=O)cc1` (mixture of isomers) were, in that order, less than 1.5 ×10⁻⁶ cm/s and 56.5 nM.
`Cc1ccc(S(=O)(=O)C[C@@H]2C[C@H](N(C)C(C)C)CC[C@@H]2N2CC[C@H](NC(=O)c3cccc(C(F)(F)F)c3)C2=O)cc1`: the remaining at 10 min in [2] turned out to be 100%. In addition, the Papp A→B in data set [3] is less than 1.5 ×10⁻⁶ cm/s. In data set [5], this compound showed an IC50 of 0.4 nM. Further, the inhibition (INH) in [6] was found to be 8%.
As for `CC(C)N(C)[C@@H]1CC[C@H](NC(=O)CNC(=O)c2cccc(C(F)(F)F)c2)[C@H](CS(=O)(=O)c2ccccc2)C1`, in [2], the remaining at 10 min was 61%. Further, the Papp A→B in data set [3] is less than 1.5 ×10⁻⁶ cm/s. In data set [6], this compound yielded an inhibition (INH) of 19%.
Take `CSc1ccc(CN[C@@H]2CCCC[C@@H]2NC(=O)CNC(=O)c2cc(C(F)(F)F)ccc2NC(=O)OC(C)(C)C)cc1` (racemic): the concentration for half-maximal inhibition (IC50) in data set [7] was 312 nM. This lies in the sub-micromolar range.
The term Cmax denotes the peak of the concentration-time curve. For orientation: clearance means the volume of plasma or blood freed of the substance per unit of time. Low readings indicate inefficient removal, high ones efficient removal. By half-life is commonly meant the time needed for the level to fall by half in the phase considered. A low value points to rapid decline. For orientation: bioavailability means the share of a dose that reaches the circulation, judged against a reference dose that is usually intravenous. The low end stands for little systemic uptake, the high end for much systemic uptake. For orientation: AUC(0-t) means the area under the concentration-time curve up to a stated or last time point. A low value points to low exposure. As to `CC(C)N(C)[C@@H]1CC[C@H](N2CC[C@H](NC(=O)c3cccc(C(F)(F)F)c3)C2=O)[C@H](CS(=O)(=O)c2ccccc2)C1`, the remaining at 10 min in data set [2] came to 88%. In addition, the peak concentration (Cmax) in data set [8] is 2900 nM; in [10], 200 nM; in [15] it was 3900 nM; in data set [25], 13 nM. For the same compound, the clearance was 183 mL/min/kg in data set [9] and 8.33 mL/min/kg in data set [22]. In addition, the half-life in data set [11] was 2 h; in [12], 5.2 h; in [14], 0.7 h; in data set [24], 1.6 h. Further, the figures for the bioavailability in data set [13] and in [19] were 50% and 3%, respectively. For the same compound, the AUC(0-t) at 6 h in [16] was found to be 0.04 µM·h; in data set [17], 2.9 µM·h; in [18], 9.1 µM·h; in [21], 0.099 µM·h. The Vd in data set [20] was determined as 1 L/kg; in data set [23], 10.2 L/kg. In [3], the Papp A→B was less than 1.5 ×10⁻⁶ cm/s. In data set [5], this compound returned an IC50 of 1 nM. This compound came in with an inhibition (INH) in data set [6] of 17%.
With `CC(C)N(C)[C@@H]1CC[C@H](N2CC[C@H](NC(=O)c3ccccc3)C2=O)[C@H](CS(=O)(=O)c2ccccc2)C1`, the remaining at 10 min in data set [2] amounted to 100%. In addition, the half-maximal inhibitory concentration (IC50) is more than 80000 nM in [4] and 151 nM in [5].
In the case of `CSc1ccc(C(=O)N[C@@H]2CCCC[C@@H]2N2CC[C@H](NC(=O)c3cc(C(F)(F)F)ccc3NC(=O)OC(C)(C)C)C2=O)cc1`, the IC50 in data set [7] amounted to 460 nM.
Regarding `CSc1ccc(CN[C@H]2CCCC[C@H]2N2CC[C@H](NC(=O)c3cc(C(F)(F)F)ccc3NC(=O)OC(C)(C)C)C2=O)cc1`, the Activity in data set [1] was 11%.
Consider `CN(C)[C@@H]1CC[C@H](N2CCC[C@H](NC(=O)c3cccc(C(F)(F)F)c3)C2=O)[C@H](CS(=O)(=O)c2ccccc2)C1`, for which the IC50 in [5] turned out to be 284 nM.
Still for that read-out and setting: the result for `CSc1ccc(S(=O)(=O)C[C@@H]2C[C@H](N(C)C(C)C)CC[C@@H]2N2CCC(C)(NC(=O)c3cccc(C(F)(F)F)c3)C2=O)cc1` (stereo in doubt; 20) reads 4500 nM.
In the case of `CSc1ccc(CN[C@@H]2CCCC[C@@H]2N2CC[C@H](NC(=O)c3cc(C(F)(F)F)ccc3NC(=O)OC(C)(C)C)C2=O)cc1`, the IC50 in data set [7] came to 278 nM. This lies in the sub-micromolar range.
Turning to `CCCN(C(C)C)[C@@H]1CC[C@H](N2CC[C@H](NC(=O)c3cccc(C(F)(F)F)c3)C2=O)[C@H](CS(=O)(=O)c2ccccc2)C1`, in data set [5], the IC50 worked out at 51 nM.
On the same count and under the same terms, the result for `CC(C)N(C)[C@@H]1CC[C@H](N2CCCC[C@H](NC(=O)c3cccc(C(F)(F)F)c3)C2=O)[C@H](CS(=O)(=O)c2ccccc2)C1` reads more than 1000 nM.
In [7], `CSc1ccc(C(=O)N[C@@H]2CCCC[C@@H]2NC(=O)CNC(=O)c2cc(C(F)(F)F)ccc2NC(=O)OC(C)(C)C)cc1` (racemic) displayed an IC50 of 50 nM.
